Assay results: ChEMBL document CHEMBL1145003, “Design and synthesis of highly potent benzodiazepine gamma-secretase inhibitors: preparation of (2S,3R)-3-(3,4-difluorophenyl)-2-(4-fluorophenyl)-4- hydroxy-N-((3S)-1-methyl-2-oxo-5- phenyl-2,3-dihydro-1H-benzo[e][1,4]-diazepin-3-yl)butyramide by use of an asymmetric Ireland-Claisen rearrangement” (J Med Chem, 2003)

assay: Inhibitory activity against human gamma-secretase in SH-SY5Y neuroblastoma cells; format: cell-based
How it was run: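 Whole-cell assay in SH-SY5Y neuroblastoma cells overexpressing exogenous substrate A4CTF, cleaved by endogenous human γ-secretase. IC50 determined over 0.3 nM to 10 µM; values are the mean of at least three determinations, reported with SD.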

First: C[C@@H](C(=O)N[C@H]1N=C(c2ccccc2)c2ccccc2N(C)C1=O)[C@@H](O)c1ccc(Cl)c(Cl)c1
Second: C[C@@H](C(=O)N[C@H]1N=C(c2ccccc2)c2ccccc2N(C)C1=O)[C@H](O)c1ccc(Cl)c(Cl)c1
The IC50 of the first is 1.5-fold lower: 880 nM for the first, 1340 nM for the second. The first is the more potent here.

Compared with `CC[C@H](c1ccc(F)c(F)c1)[C@@H](C(=O)N[C@H]1N=C(c2ccccc2)c2ccccc2N(C)C1=O)c1ccc(F)cc1`, `CN1C(=O)[C@@H](NC(=O)[C@@H](c2ccc(F)cc2)[C@H](CBr)c2ccc(F)c(F)c2)N=C(c2ccccc2)c2ccccc21` is 32-fold lower in IC50: 212 nM for the first, 6.7 nM for the second.

Compared with `O=C1Nc2ccccc2C(c2ccccc2)=N[C@@H]1NC(=O)[C@@H](c1ccc(F)cc1)[C@H](CCO)c1ccc(F)c(F)c1`, `O=C1Nc2ccccc2C(c2ccccc2)=N[C@@H]1NC(=O)[C@@H](c1ccc(F)cc1)[C@H](CO)c1ccc(F)c(F)c1` is 580-fold lower in IC50: 35 nM for the first, 0.06 nM for the second. The second is the more potent here.

Going from `CN1C(=O)[C@@H](NC(=O)[C@@H](c2ccc(F)cc2)C(O)c2ccc(F)c(F)c2)N=C(c2ccccc2)c2ccccc21` (stereo not given in full) to `CN1C(=O)[C@@H](NC(=O)[C@H](c2ccc(F)cc2)[C@@H](O)c2ccc(F)c(F)c2)N=C(c2ccccc2)c2ccccc21`, the IC50 rises from 0.8 nM to 9.6 nM (12-fold). The first is the more potent here.

Compared with `CC(C(=O)N[C@H]1N=C(c2ccccc2)c2ccccc2N(C)C1=O)C(=O)c1ccc(Cl)c(Cl)c1` (stereo not given in full), `CC(C(=O)N[C@H]1N=C(c2ccccc2)c2ccccc2N(C)C1=O)/C(=N/O)c1ccc(Cl)c(Cl)c1` (stereo not given in full) is 27-fold lower in IC50: 930 nM for the first, 35 nM for the second.

Compared with `CO[C@H](c1ccc(Cl)c(Cl)c1)[C@H](C)C(=O)N[C@H]1N=C(c2ccccc2)c2ccccc2N(C)C1=O`, `C[C@H](C(=O)N[C@H]1N=C(c2ccccc2)c2ccccc2N(C)C1=O)[C@H](OC(N)=O)c1ccc(Cl)c(Cl)c1` is 42-fold higher in IC50: 59 nM for the first, 2450 nM for the second.

Compared with `C=C[C@H](c1ccc(F)c(F)c1)[C@@H](C(=O)N[C@H]1N=C(c2ccccc2)c2ccccc2N(C)C1=O)c1ccc(F)cc1`, `CN1C(=O)[C@@H](NC(=O)[C@@H](c2ccc(F)cc2)[C@H](CO)c2ccc(F)c(F)c2)N=C(c2ccccc2)c2ccccc21` is 1400-fold lower in IC50: 100 nM for the first, 0.07 nM for the second.

Compared with `CN1C(=O)[C@@H](NC(=O)[C@H](c2ccc(F)cc2)[C@@H](O)c2ccc(Cl)c(Cl)c2)N=C(c2ccccc2)c2ccccc21`, `CN1C(=O)[C@@H](NC(=O)[C@@H](c2ccc(F)cc2)C(O)c2ccc(Cl)c(Cl)c2)N=C(c2ccccc2)c2ccccc21` (stereo not given in full) is 56-fold lower in IC50: 67 nM for the first, 1.2 nM for the second.

Compared with `C[C@H](Cc1ccc(Cl)c(Cl)c1)C(=O)N[C@H]1N=C(c2ccccc2)c2ccccc2N(C)C1=O`, `C[C@H](C(=O)N[C@H]1N=C(c2ccccc2)c2ccccc2N(C)C1=O)[C@H](O)c1ccc(Cl)c(Cl)c1` is 17-fold lower in IC50: 320 nM for the first, 19 nM for the second.

Going from `C[C@H](C(=O)N[C@H]1N=C(c2ccccc2)c2ccccc2N(C)C1=O)[C@H](OS(N)(=O)=O)c1ccc(Cl)c(Cl)c1` to `C[C@H](C(=O)N[C@H]1N=C(c2ccccc2)c2ccccc2N(C)C1=O)[C@H](OCC(N)=O)c1ccc(Cl)c(Cl)c1`, the IC50 rises from 450 nM to 4750 nM (11-fold). The first is the more potent here.

Compared with `CC(C(=O)N[C@H]1N=C(c2ccccc2)c2ccccc2N(C)C1=O)C(CO)c1ccc(F)c(F)c1` (stereo not given in full), `C[C@H](C(=O)N[C@H]1N=C(c2ccccc2)c2ccccc2N(C)C1=O)[C@@H](O)c1ccc(Cl)c(Cl)c1` is 55-fold higher in IC50: 6.9 nM for the first, 380 nM for the second.

Going from `CO/N=C(\c1ccc(Cl)c(Cl)c1)C(C)C(=O)N[C@H]1N=C(c2ccccc2)c2ccccc2N(C)C1=O` (stereo not given in full) to `CN1C(=O)[C@@H](NC(=O)[C@@H](Cc2ccc(Cl)c(Cl)c2)c2ccc(F)cc2)N=C(c2ccccc2)c2ccccc21`, the IC50 falls from greater than 10000 nM to 15 nM. The second is the more potent here.

With `O=C1Nc2ccccc2N(c2ccccc2)C[C@@H]1NC(=O)[C@@H](c1ccc(F)cc1)[C@H](CO)c1ccc(F)c(F)c1` the IC50 was 0.07 nM.
